Activity calls are given as the source filed them. The rule behind the calls is not given here.
Legend:
[1] = target: DNA gyrase (Escherichia coli); assay: Inhibition of Escherichia coli JM109 DNA gyrase assessed as DNA triple helix formation by supercoiling assay
[2] = target: T1, Cell division inhibitor SulA (Escherichia coli K-12) (UniProt P0AFZ5); assay: Inhibition of Escherichia coli K-12 DNA sulA expressed in Escherichia coli DC2 assessed as compound concentration required for => 4-fold induction of luxCDABE operon by reported gene assay
T1 sequence (whole entry): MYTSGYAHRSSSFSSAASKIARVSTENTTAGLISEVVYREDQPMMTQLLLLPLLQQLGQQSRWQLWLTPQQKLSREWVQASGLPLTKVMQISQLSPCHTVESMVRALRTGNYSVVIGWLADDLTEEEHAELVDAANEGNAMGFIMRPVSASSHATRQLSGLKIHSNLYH
In short: (§1)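 E. coli DC2 carrying a gyrA or sulA promoter–luxCDABE (Photorhabdus) fusion plasmid. Grown overnight at 37°C in LB with 2 μg/ml tetracycline, then diluted 1:100 in LB without tetracycline and precultured 1.5 h at 37°C. Compounds were added from DMSO stocks to 1% final DMSO and incubated 5 h at 37°C. Bioluminescence was divided by A595, and induction factor is the treated/untreated ratio. The value is the lowest test concentration giving ≥4-fold induction.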

DNA gyrase subunit B = DNA gyrase subunit B (Escherichia coli, UniProt P0AES6); assay: Inhibition of Escherichia coli JM109 DNA gyrase subunit B assessed as ATP hydrolysis by ATPase assay
[3] = target: DNA gyrase subunit A (Escherichia coli K-12) (UniProt P0AES4); assay: Inhibition of Escherichia coli K-12 DNA gyrase A expressed in Escherichia coli DC2 assessed as compound concentration required for => 4-fold induction of luxCDABE operon by reported gene assay
In short: as §1

Compound | IC50 [1] | Activity [2] | IC50 (DNA gyrase subunit B) | Activity [3]
COc1cc(C(=O)Nc2c(O)c3ccc(O[C@@H]4OC(C)(C)[C@H](OC)[C@@H](O)[C@H]4OC(=O)c4ccc(C)[nH]4)c(Cl)c3oc2=O)ccc1O | 460 nM | 100 µM | 891 nM | inactive
CO[C@@H]1[C@@H](O)[C@@H](O)[C@H](Oc2ccc3c(O)c(NC(=O)/C=C/c4ccccc4)c(=O)oc3c2C)OC1(C)C |  | inactive | > 10000 nM | inactive
C=CCc1cc(C(=O)Nc2c(O)c3ccc(O[C@@H]4OC(C)(C)[C@H](OC)[C@@H](O)[C@H]4OC(=O)c4ccc(C)[nH]4)c(C)c3oc2=O)ccc1O | 460 nM | 100 µM | 2790 nM | inactive
CO[C@@H]1[C@@H](O)[C@@H](OC(=O)c2ccc(C)[nH]2)[C@H](Oc2ccc3c(O)c(NC(=O)c4cc(C)c(O)c(C)c4)c(=O)oc3c2Cl)OC1(C)C | 320 nM | 100 µM | 376 nM | 100 µM
CO[C@@H]1[C@@H](O)[C@@H](OC(=O)c2ccc(C)[nH]2)[C@H](Oc2ccc3c(O)c(NC(=O)c4ccccc4)c(=O)oc3c2Cl)OC1(C)C | 110 nM | 50 µM | 297 nM | > 100 µM
CO[C@@H]1[C@@H](O)[C@@H](O)[C@H](Oc2ccc3c(O)c(NC(=O)c4cc(C)c(O)c(C)c4)c(=O)oc3c2C)OC1(C)C |  | inactive | > 10000 nM | inactive
CO[C@@H]1[C@@H](O)[C@@H](O)[C@H](Oc2ccc3c(O)c(NC(=O)c4ccccc4)c(=O)oc3c2C)OC1(C)C |  | inactive | > 10000 nM | inactive
COc1cc(C(=O)Nc2c(O)c3ccc(O[C@@H]4OC(C)(C)[C@H](OC)[C@@H](O)[C@H]4O)c(C)c3oc2=O)ccc1O |  | inactive | > 10000 nM | inactive
CCCc1cc(C(=O)Nc2c(O)c3ccc(O[C@@H]4OC(C)(C)[C@H](OC)[C@@H](O)[C@H]4OC(=O)c4ccc(C)[nH]4)c(C)c3oc2=O)ccc1O | 140 nM | 100 µM | 758 nM | 25 µM
CO[C@@H]1[C@@H](O)[C@@H](OC(=O)c2ccc(C)[nH]2)[C@H](Oc2ccc3c(O)c(NC(=O)c4ccc(SC)cc4)c(=O)oc3c2Cl)OC1(C)C |  | 12.5 µM | 280 nM | inactive
CO[C@@H]1[C@@H](O)[C@@H](OC(=O)c2ccc(C)[nH]2)[C@H](Oc2ccc3c(O)c(NC(=O)/C=C/c4ccccc4)c(=O)oc3c2Cl)OC1(C)C | 1200 nM | inactive | 598 nM | > 100 µM
CCCc1cc(C(=O)Nc2c(O)c3ccc(O[C@@H]4OC(C)(C)[C@H](OC)[C@@H](O)[C@H]4O)c(C)c3oc2=O)ccc1O |  | inactive | > 10000 nM | 3.1 µM

Second part, the compound after the results:

IC50 [1] | Activity [2] | IC50 (DNA gyrase subunit B) | Activity [3] | Compound
 | 6.3 µM | 131 nM | 6.3 µM | CO[C@@H]1[C@@H](OC(=O)c2ccc(C)[nH]2)[C@@H](O)[C@H](Oc2ccc3c(O)c(NC(=O)c4ccccc4)c(=O)oc3c2C)OC1(C)C
50 nM | 50 µM | 219 nM | 50 µM | CO[C@@H]1[C@@H](OC(=O)c2ccc(C)[nH]2)[C@@H](O)[C@H](Oc2ccc3c(O)c(NC(=O)c4ccccc4)c(=O)oc3c2)OC1(C)C
 | 50 µM | 106 nM | inactive | CO[C@@H]1[C@@H](OC(=O)c2ccc(C)[nH]2)[C@@H](O)[C@H](Oc2ccc3c(O)c(NC(=O)/C=C/c4ccccc4)c(=O)oc3c2C)OC1(C)C
280 nM | 50 µM | 276 nM | 50 µM | CO[C@@H]1[C@@H](OC(=O)c2ccc(C)[nH]2)[C@@H](O)[C@H](Oc2ccc3c(O)c(NC(=O)/C=C/c4ccc(O)c(Cl)c4)c(=O)oc3c2)OC1(C)C
< 5 nM | 3.1 µM | 72 nM | 3.1 µM | CO[C@@H]1[C@@H](OC(=O)c2ccc(C)[nH]2)[C@@H](O)[C@H](Oc2ccc3c(O)c(NC(=O)c4ccccc4)c(=O)oc3c2Cl)OC1(C)C
